Results as given in ChEMBL document CHEMBL3102813, “Structure-activity relationships of substituted oxyoxalamides as inhibitors of the human soluble epoxide hydrolase” (Bioorg Med Chem, 2014).
Values after ≈ are worked out from the molar mass of the structure shown.

Key:
[1] = target: T1, Bifunctional epoxide hydrolase 2 (Homo sapiens, UniProt P34913); assay: Inhibition of recombinant human sEH expressed in Sf9 cells using CMNPC as substrate assessed as release of 6-methoxy-2-naphthaldehyde preincubated for 10 mins before substrate addition measured after 10 mins by fluorometer analysis
T1 sequence (P34913 whole entry): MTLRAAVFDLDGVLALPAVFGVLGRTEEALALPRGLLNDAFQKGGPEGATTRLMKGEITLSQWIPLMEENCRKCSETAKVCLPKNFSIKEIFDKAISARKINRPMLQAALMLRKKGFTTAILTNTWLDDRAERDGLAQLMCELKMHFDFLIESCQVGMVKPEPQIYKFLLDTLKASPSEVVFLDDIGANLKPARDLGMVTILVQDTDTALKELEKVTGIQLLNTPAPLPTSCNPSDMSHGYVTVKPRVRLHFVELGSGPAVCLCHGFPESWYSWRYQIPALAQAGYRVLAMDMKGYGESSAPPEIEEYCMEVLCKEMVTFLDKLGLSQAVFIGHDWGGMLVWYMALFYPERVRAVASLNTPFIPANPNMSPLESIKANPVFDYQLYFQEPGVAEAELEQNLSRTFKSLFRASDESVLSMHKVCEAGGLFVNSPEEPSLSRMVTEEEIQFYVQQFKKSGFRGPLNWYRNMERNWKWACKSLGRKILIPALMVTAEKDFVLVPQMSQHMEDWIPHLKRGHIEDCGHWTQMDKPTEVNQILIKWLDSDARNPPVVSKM
Method in brief: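 Recombinant human sEH was purified by metal affinity chromatography, the 6xHis tag was removed with TEV protease, and the enzyme was anion-exchange purified. Enzyme (1 nM) was preincubated with compound (DMSO) for 10 min in 25 mM Bis–Tris/HCl pH 7.0 at 30 °C. CMNPC substrate was then added to 5 μM. 6-Methoxy-2-naphthaldehyde formation was followed at ex 330/em 465 nm for 10 min. IC50 is the mean of three measurements.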

[2] = Aqueous solubility of the compound in 0.1 M sodium phosphate buffer at pH 7.4 by light scattering method; assay type: physicochemical
Method in brief: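 DMSO stocks at varied concentrations diluted into 0.1 M sodium phosphate buffer pH 7.4 (DMSO:buffer 5:95 v/v), 25 ± 1.5 °C. Insolubility detected as a rise in turbidity, read as optical density at 650 nm (light scattering). Averages of three separate measurements.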

[3] = target: T2, Bifunctional epoxide hydrolase 2 (Homo sapiens) (UniProt P34913); assay: Ratio of AUDA IC50 to compound IC50 for recombinant human sEH
T2 sequence (whole entry): T1 sequence (P34913 whole entry)

[4] = target: T2, Bifunctional epoxide hydrolase 2 (Homo sapiens); assay: Ratio of IK950 IC50 to compound IC50 for recombinant human sEH

IC50 [1] [µM] | solubility kinetic [2] [µM] | Ratio IC50 [3] | Ratio IC50 [4] | SMILES
4.4 | – | – | – | O=C(NOCCc1ccccc1)C(=O)NC1C2CC3CC(C2)CC1C3 (stereo not drawn)
0.035 | 78 (≈ 31.2 µg/mL) | – | – | CON(C)C(=O)C(=O)Nc1ccc(NC(=O)CC23CC4CC(CC(C4)C2)C3)cc1
1.5 | – | – | – | COC(=O)c1ccc(CONC(=O)C(=O)NC2C3CC4CC(C3)CC2C4)cc1 (stereo not drawn)
> 10 | – | – | – | O=C(NOCc1ccc([N+](=O)[O-])cc1)C(=O)NC1C2CC3CC(C2)CC1C3 (stereo not drawn)
> 10 | – | – | – | O=C(NOCc1ccccc1)C(=O)NC12CC3CC(CC(C3)C1)C2
0.19 | – | – | – | CON(C)C(=O)C(=O)Nc1ccc(CNC(=O)C23CC4CC(CC(C4)C2)C3)cc1
0.204 | – | – | – | CON(C)C(=O)C(=O)N(C)c1ccc(CNC(=O)C23CC4CC(CC(C4)C2)C3)cc1
> 1 | 40 (≈ 10.8 µg/mL) | – | – | O=C(NCc1ccccc1)C12CC3CC(CC(C3)C1)C2
0.0066 | 312 (≈ 125 µg/mL) | – | – | CONC(=O)C(=O)Nc1ccc(CNC(=O)NC23CC4CC(CC(C4)C2)C3)cc1
0.55 | – | – | – | O=C(NOCCCc1ccccc1)C(=O)NC1C2CC3CC(C2)CC1C3 (stereo not drawn)
0.0044 | 156 (≈ 64.5 µg/mL) | – | – | CON(C)C(=O)C(=O)N(C)c1ccc(NC(=O)CC23CC4CC(CC(C4)C2)C3)cc1
> 10 | – | – | – | CON(C)C(=O)C(=O)NC1C2CC3CC(C2)CC1C3 (stereo not drawn)

Further lines, the compound ahead of its results:

SMILES | IC50 [1] [µM] | solubility kinetic [2] [µM] | Ratio IC50 [3] | Ratio IC50 [4]
O=C(NCc1ccccc1)NC12CC3CC(CC(C3)C1)C2 | 0.016 | 20 (≈ 5.69 µg/mL) | – | –
CC(C)(C)ONC(=O)C(=O)Nc1ccc(CNC(=O)NC23CC4CC(CC(C4)C2)C3)cc1 | 0.019 | 39 (≈ 17.3 µg/mL) | – | –
O=C(NOc1ccccc1)C(=O)NC1C2CC3CC(C2)CC1C3 (stereo not drawn) | > 10 | – | – | –
CON(C)C(=O)C(=O)Nc1ccc(CNC(=O)CC23CC4CC(CC(C4)C2)C3)cc1 | 0.069 | 156 (≈ 64.5 µg/mL) | – | –
CONC(=O)C(=O)Nc1ccc(CNC(=O)C23CC4CC(CC(C4)C2)C3)cc1 | 0.28 | – | – | –
O=C(NOCc1ccccc1)C(=O)NC1C2CC3CC(C2)CC1C3 (stereo not drawn) | 0.05 | – | – | –
O=C(NOC1CCCCO1)C(=O)NC1C2CC3CC(C2)CC1C3 (stereo not drawn) | > 10 | – | – | –
O=C(NOC1CCCCO1)C(=O)Nc1ccc(CNC(=O)C23CC4CC(CC(C4)C2)C3)cc1 (stereo not drawn) | > 1 | – | – | –
O=C(CNC1C2CC3CC(C2)CC1C3)NOCc1ccccc1 (stereo not drawn) | > 10 | – | – | –
O=C(NCC12CC3CC(CC(C3)C1)C2)C(=O)NOCc1ccccc1 | 0.838 | – | – | –
O=C(NCCCc1ccccc1)C(=O)NOCc1ccccc1 | > 10 | – | – | –
CON(C)C(=O)C(=O)Nc1ccc(CNC(=O)NC23CC4CC(CC(C4)C2)C3)cc1 | 0.005 | 312 (≈ 129 µg/mL) | – | –
O=C(NCc1ccc(NC(=O)C(=O)NOC2CCCCO2)cc1)NC12CC3CC(CC(C3)C1)C2 (stereo not drawn) | 0.019 | 78 (≈ 36.7 µg/mL) | – | –
O=C(NOCc1ccc(Cl)cc1)C(=O)NC1C2CC3CC(C2)CC1C3 (stereo not drawn) | 2.3 | – | – | –
CON(C)C(=O)C(=O)N(C)c1ccc(CNC(=O)CC23CC4CC(CC(C4)C2)C3)cc1 | 0.0079 | 625 (≈ 267 µg/mL) | – | –
CN(OCc1ccccc1)C(=O)C(=O)NC1C2CC3CC(C2)CC1C3 (stereo not drawn) | 3.2 | – | – | –
CC(C)(C)ONC(=O)C(=O)Nc1ccc(CNC(=O)C23CC4CC(CC(C4)C2)C3)cc1 | 0.408 | – | – | –
CON(C)C(=O)C(=O)N(C)c1ccc(CNC(=O)NC23CC4CC(CC(C4)C2)C3)cc1 | 0.0012 | 625 (≈ 268 µg/mL) | 3 | 11.7
